Measured values of several laboratories.
Each line is one published result; the experiments were not run side by side.
Target: Vascular endothelial growth factor receptor 3 (FLT4, Homo sapiens, UniProt P35916)

SMILES	observed	mode	technique	tested at	measurement	value
CN1CCN(C(=O)c2ccc(NC(=O)Nc3ccc(N(C)c4ccnc(Nc5ccc(CS(C)(=O)=O)cc5)n4)cc3)cc2)CC1	binding		competition with immobilised ligand	1 µM	remaining binding	2%
CCCCC(=O)Nc1ccc(-c2ccc3ncn(CCC)c(=O)c3c2)cn1	binding		competition with immobilised ligand	0.5 µM	remaining binding	100%
COc1ccc2oc(-c3ccc4nc(N)oc4c3)c/c(=N\c3ccccc3NC(=O)CCN)c2c1	binding			1 µM	remaining binding	105%
O=C1C=C(Nc2ccc(OCc3cn(Cc4ccc(Br)cc4)nn3)cc2)C(=O)c2ccccc21	enzyme activity	inhibitor	radiometric	10 µM	inhibition	26%
C=CC(=O)N1CCC([C@@H]2CCNc3c(C(N)=O)c(-c4ccc(Oc5ccccc5)cc4)nn32)CC1	cell-free assay			1 µM	inhibition	12%
C1=C/COCc2cc(ccc2OCCN2CCCC2)Nc2nccc(n2)-c2cccc(c2)COC/1	binding			0.1 µM	remaining binding	69%
CC#CC(=O)N1CCC[C@H]1c1nc(-c2ccc(C(=O)Nc3ccccn3)cc2)c2c(N)nccn12	enzyme activity	inhibitor		1 µM	inhibition	0%
COc1ccc2[nH]c3c4[nH]c5ccc(OC)cc5c4c4c(c3c2c1)C(=O)NC4=O	binding		competition with immobilised ligand	1 µM	remaining binding	71%
